What was measured:
[1] = target: Bromodomain-containing protein 4 (Homo sapiens, UniProt O60885); assay: Binding affinity to His6-tagged BRD4 expressed in Escherichia coli by surface plasmon resonance assay
In short: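 SPR with tandem bromodomain (BRD2-BD12 or BRD4-BD12) amine-coupled to CM5 chip after EDC/NHS activation; protein 0.1−2 mg/mL in NaAc pH 4.5−5.5, >5 kRU immobilized, ethanolamine-blocked. Running buffer 50 mM HEPES pH 7.5, 150 mM NaCl.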

[2] = target: Bromodomain-containing protein 2 (Homo sapiens, UniProt P25440); assay: Inhibition of His6-tagged BRD2 expressed in Escherichia coli assessed as inhibition of binding to SGRG-K(Ac)-GG-K(Ac)-GLG-K(Ac)-GGA-K(Ac)-RHGSGSK-biotin after 1 hr by TR-FRET assay
Bromodomain-containing protein 2, sequence (P25440 whole entry): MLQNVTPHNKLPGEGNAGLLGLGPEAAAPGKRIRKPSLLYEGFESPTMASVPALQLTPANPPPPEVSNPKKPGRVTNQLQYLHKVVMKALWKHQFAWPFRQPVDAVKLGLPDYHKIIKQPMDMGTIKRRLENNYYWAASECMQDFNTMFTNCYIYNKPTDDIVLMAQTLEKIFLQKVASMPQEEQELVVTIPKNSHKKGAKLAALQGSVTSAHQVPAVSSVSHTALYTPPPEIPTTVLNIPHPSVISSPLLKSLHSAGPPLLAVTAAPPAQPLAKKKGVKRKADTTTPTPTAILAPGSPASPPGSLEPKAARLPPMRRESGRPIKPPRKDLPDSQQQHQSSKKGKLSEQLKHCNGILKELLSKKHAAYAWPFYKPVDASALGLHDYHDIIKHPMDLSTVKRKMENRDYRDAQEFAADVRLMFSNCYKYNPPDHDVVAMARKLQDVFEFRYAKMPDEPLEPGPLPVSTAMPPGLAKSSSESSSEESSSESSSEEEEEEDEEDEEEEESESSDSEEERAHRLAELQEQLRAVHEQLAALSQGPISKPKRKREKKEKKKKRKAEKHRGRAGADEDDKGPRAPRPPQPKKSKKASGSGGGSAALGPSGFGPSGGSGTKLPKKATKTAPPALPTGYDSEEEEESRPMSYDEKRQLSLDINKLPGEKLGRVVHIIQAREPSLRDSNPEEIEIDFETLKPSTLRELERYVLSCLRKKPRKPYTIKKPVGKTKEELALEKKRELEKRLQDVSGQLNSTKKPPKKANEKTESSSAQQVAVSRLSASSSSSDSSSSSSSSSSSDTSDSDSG
In short: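 TR-FRET competition using tandem bromodomain construct; displacement of a tetra-acetylated biotinylated peptide measured, IC50 reported.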

PBMC [3] = assay: Antiinflammatory activity in human PBMC assessed as inhibition of LPS-induced TNFalpha production after 18 to 24 hrs by ELISA; format: functional, cell-based
PBMC [4] = assay: Antiinflammatory activity in human PBMC assessed as inhibition of LPS-induced IL6 production after 18 to 24 hrs by ELISA; format: functional, cell-based

| Kd [1] | RUmax [1] | IC50 [2] | Structure (SMILES) | IC50 (PBMC [3]; read-out: IC50) | IC50 (PBMC [3]; read-out: pIC50 (converted)) | IC50 (PBMC [4]) |
| --- | --- | --- | --- | --- | --- | --- |
| 2750 nM | 25% | 1500 nM | Cc1noc(C)c1-c1ccc(OCCCN2CCOCC2)c(S(=O)(=O)NC2CCCC2)c1 | – | – | – |
| – | – | – | Cc1ccc(-c2c(C)noc2C)cc1S(=O)(=O)NC1CCCC1 | 200 nM | 126 nM | 3100 nM |

Source: ChEMBL document CHEMBL2176978, “Fragment-based discovery of bromodomain inhibitors part 2: optimization of phenylisoxazole sulfonamides” (J Med Chem, 2012)
